Reference: publication PMC4256430 (Journal of immunology (Baltimore, Md. : 1950), 2010)
Entries after “also recorded” stand apart in the source; their conditions may differ. Like-named read-outs stand apart in the source and are kept apart here. No end group written: not given here.

Tests used:
[1] = test system: IL-1β–induced Gr1^+ cell recruitment, WT and Fpr2^−/− mice; assay: IL-1β–induced air pouch, Gr1^+ cell; format: in vivo, mouse; conditions: 4 h; for inhibition of IL-1β-promoted Gr1^+ cell recruitment, WT: Ac2–26 dose-dependent, LXA4 and Cpd43 at anti-inflammatory doses, n = 6, p < 0.01
FPR2/ALX = conditions: ref [32]; cited from earlier work
[2] = test system: ERK phosphorylation in peritoneal Mϕs (WT and Fpr2^−/−); assay: ERK phosphorylation in Mϕs; format: cell-based, mouse; conditions: concentration range, 10 min at 37°C, n = 3; for ERK phosphorylation, Fpr2^−/− Mϕs: Fpr2^−/− Mϕs compared with WT
Procedure, shortened: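 Peritoneal macrophages from WT littermates and Fpr2−/− mice were equilibrated 30 min in Glutamax DMEM with penicillin/streptomycin, then exposed to ligand concentration ranges for 10 min at 37°C. Lysates underwent SDS-PAGE and PVDF transfer. Blots were probed overnight for phospho-p44/42 and total p44/42 (each 1:1000), with HRP anti-rabbit and ECL detection. Read-out was the phospho-/total ERK ratio, from three distinct cultures (Mann-Whitney U).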

Fpr2 [3] = conditions: cited from earlier work
all FPRs = conditions: in vitro experimental settings; ref [33]; cited from earlier work
Fpr2 [4] = format: binding, mouse; conditions: WT Mϕs; [125I]-labeled W-peptide
Procedure, shortened: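 Primary peritoneal macrophages (10 × 10^6 cells/ml in PBS with Ca2+/Mg2+) were incubated with [125I]W-peptide tracer for 1 h on ice. Excess unlabeled W-peptide defined nonspecific binding; specific binding was calculated as total minus nonspecific. Cells were collected on GF/C filters by vacuum filtration and washed three times with ice-cold 10 mM Tris-HCl. Bound counts were read on a γ-counter. The experiment was repeated three times.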

Mϕs (WT and Fpr2^−/−) = assay: Mϕ chemotaxis; format: cell-based, mouse; conditions: 120 min, 37°C, 5-μm pores; for Mϕ chemotaxis, Fpr2^−/− compared with WT: Fpr2^−/− Mϕs, for fMLP at concentrations >1 μM
Procedure, shortened: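 Macrophages were either bone-marrow-derived (5 d in 20% FCS/30% L929-conditioned DMEM) or peritoneal cells elicited by Biogel (harvested 4 d after i.p. 2% P-100). Cells were suspended at 4 × 10^6/ml in RPMI 1640 with 0.1% BSA. 10^5 cells were placed above 5-μm polycarbonate filters, with stimuli below, for 120 min at 37°C/5% CO2. Migrated cells were quantified by 4 h alamarBlue fluorescence (ex 530–560, em 590 nm) against a macrophage standard curve. Three experiments, each in quadruplicate.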

[5] = test system: zymosan-elicited Gr1^+ cell influx, WT and Fpr2^−/− mice; assay: Zymosan-induced peritonitis, Gr1^+ cell recruitment; format: in vivo, mouse; conditions: 1 mg i.v. −10 min, zymosan 1 mg i.p., 4 h, n = 6, NS, mean ± SEM
Procedure, shortened: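 Peritonitis was induced in WT and Fpr2−/− mice with zymosan A, 1 mg i.p. in 0.5 ml PBS. Test protein (1 mg) was given i.v. 10 min before zymosan. Cavities were lavaged at 4 h with PBS containing 25 U/ml heparin and 0.3 mM EDTA. Gr1+ cell influx was quantified by Turk's differential counts and flow cytometry, with percentage of events multiplied by total count per cavity.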

fpr1^−/− mice = conditions: ref [42]; cited from earlier work

For `CC(C)c1c(NC(=O)Nc2ccc(Cl)cc2)c(=O)n(-c2ccccc2)n1C` [Cpd43], the “effect on IL-1β-promoted cell recruitment, Fpr2^−/−” value (“effect” for short) ([1]; Fpr2^−/− mice, i.v., air pouch) is given as “ineffective”, the “inhibition of IL-1β-promoted Gr1^+ cell recruitment, WT” value ([1]; WT mice, i.v., air pouch) is given as 50–75% and the FPR2/ALX agonism (FPR2/ALX) is given as “selective nonpeptidic FPR2/ALX agonist”. The “ERK phosphorylation, WT Mϕs” value [2] was “concentration-dependent rapid phosphorylation of ERK”.

In the case of `CCCCC[C@H](O)/C=C/C=C\C=C\C=C\[C@@H](O)[C@@H](O)CCCC(=O)O` [LXA4, lipoxin A4], the “activation of Fpr2” value (Fpr2 [3]; ref [23]) is listed as “known to be activated”, the “effect” value ([1]; Fpr2^−/− mice, i.v., air pouch) is listed as “ineffective” and the “inhibition of IL-1β-promoted Gr1^+ cell recruitment, WT” value ([1]; WT mice, i.v., air pouch) is listed as 50–75%.

In the case of `C[C@@H]1C[C@H]2[C@@H]3CCC4=CC(=O)C=C[C@]4(C)[C@@]3(F)[C@@H](O)C[C@]2(C)[C@@]1(O)C(=O)COP(=O)([O-])[O-].[Na+].[Na+]` [dexamethasone, dexamethasone 21-phosphate disodium salt], the “efficacy in air pouch, Fpr2^−/− mice” value ([1]; Fpr2^−/− mice, dexamethasone 0.5 mg/kg i.v. −1 h, IL-1β 20 ng) is reported as “reduced efficacy” and the “Gr1^+ cell infiltrate into air pouch, WT” value ([1]; WT mice, dexamethasone 0.5 mg/kg i.v. −1 h, IL-1β 20 ng) is reported as “significantly reduced”.

For Ac-AMVSEFLKQAWIENEEQEYVVQTVK [Ac2–26], the “activation of FPRs” value (all FPRs) is listed as “known to activate all FPRs”.

For WKYMVm [W-peptide], the “ligand activity / affinity at Fpr2” value (Fpr2 [3]; high-affinity ligand, ref [30]) is listed as “high-affinity ligand for Fpr2”, the “binding sites revealed by Scatchard plot” value (Fpr2 [4]) is listed as “both high- and low-affinity binding sites” and the “ERK phosphorylation, Fpr2^−/− Mϕs” value [2] is listed as “absent”. For the same molecule, the “ERK phosphorylation, WT Mϕs” value [2] was “concentration-dependent rapid phosphorylation of ERK”.

For formyl-Met-Leu-Phe [fMLP], the “concentration for optimal Mϕ chemotaxis” value (Mϕs (WT and Fpr2^−/−); mean of three experiments in quadruplicate) was 1 µM and the “Mϕ chemotaxis, Fpr2^−/− compared with WT” value (Mϕs (WT and Fpr2^−/−)) was “attenuated significantly”.

B1: SAA: serum amyloid A, purchased from PeproTech (protein, UniProt P0DJI8 19-122, looked up)
Serum amyloid A-1 protein: RSFFSFLGEAFDGARDMWRAYSDMREANYIGSDKYFHARGNYDAAKRGPGGAWAAEVITDARENIQRFFGHGAEDSLADQAANEWGRSGKDPNHFRPAGLPEKY
For B1, the “activation of Fpr2” value (Fpr2 [3]; ref [22]) is given as “known to be activated”, the “effect” value ([1]; Fpr2^−/− mice, i.v., air pouch) is given as “did not share this response” and the “increase in number of cells recruited by IL-1β over control” value ([1]; WT mice, i.v., air pouch, control values of 3.0 ± 0.4 × 10^6 per cavity) is given as 1.5 fold. The “Mϕ chemotaxis, Fpr2^−/− compared with WT” value (Mϕs (WT and Fpr2^−/−)) was “absent”, the “Mϕ chemotaxis, WT” value (Mϕs (WT and Fpr2^−/−); WT Mϕs) was “promoted consistently” and the “ERK phosphorylation, Fpr2^−/− Mϕs” value [2] was “unchanged; also recorded: retained; also recorded: not diminished”.

B2: hrAnxA1: GST-tagged human recombinant annexin A1, produced in Escherichia coli (protein, UniProt P04083 2-346, looked up)
Annexin A1: AMVSEFLKQAWFIENEEQEYVQTVKSSKGGPGSAVSPYPTFNPSSDVAALHKAIMVKGVDEATIIDILTKRNNAQRQQIKAAYLQETGKPLDETLKKALTGHLEEVVLALLKTPAQFDADELRAAMKGLGTDEDTLIEILASRTNKEIRDINRVYREELKRDLAKDITSDTSGDFRNALLSLAKGDRSEDFGVNEDLADSDARALYEAGERRKGTDVNVFNTILTTRSYPQLRRVFQKYTKYSKHDMNKVLDLELKGDIEKCLTAIVKCATSKPAFFAEKLHQAMKGVGTRHKALIRIMVSRSEIDMNDIKAFYQKMYGISLCQAILDETKGDYEKILVALCGGN
modifications: GST tag
With B2 the “inhibition of PMN accumulation in air pouch, Fpr2^−/− mice” value ([1]; Fpr2^−/− mice, i.v. −10 min, IL-1β 20 ng, NS) was 25–30%, the “inhibition of PMN accumulation in air pouch, dose dependence” value ([1]; WT mice, i.v. −10 min, IL-1β 20 ng) was “dose-response inhibition” and the “reduction of Gr1^+ cell content in peritoneal fluids, Fpr2^−/−” value [5] was −5 ± 12%. The “anti-migratory action in fpr1^−/− mice” value (fpr1^−/− mice) was “a high proportion of the anti-migratory action of hrAnxA1 is retained”.
